ChEMBL document CHEMBL4400525, “Toward a treatment of diabesity: In vitro and in vivo evaluation of uncharged bromophenol derivatives as a new series of PTP1B inhibitors” (Eur J Med Chem, 2019)
Active and inactive are the calls of the source. The calls are words filed in the database; no cut-off is given here.

Tested on: Mus musculus
Test: Antidiabetic activity in BKS db mouse assessed as improvement in insulin sensitivity at 100 mg/kg, po administered once daily for 2 weeks followed by insulin challenge and measured up to 120 mins by ITT
Format: functional, organism-based
Method in brief: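 In week 2 of treatment at 100 mg/kg/day p.o., an insulin tolerance test was run in db mice (n = 8) with 0.75 U/kg insulin. Blood glucose was followed over time and the area under the curve was calculated. Values are mean ± SEM.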

CCOc1ccc(Oc2ccc(-c3cnc(-c4cc(O)c(O)c(Br)c4Br)o3)cc2)cc1
Activity: Active
